Laboratory results: PubChem BioAssay AID1943 (The Scripps Research Institute Molecular Screening Center, 2009)
Out of some 1,600 compounds screened, about 500 (31%) were called active. This excerpt belongs to a sample that is enriched for actives. A number with no mark means an inactive call.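 Rule for the calls: active = inhibition above the mean of all tested compounds plus 3 SD, cutoff set per campaign (cut at about 36% in these data); inactive = the rest.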

These compounds were tested on Hepatitis C virus NS3 helicase (assay: blockers of HCV NS3 DNA unwinding – biochemical, Cy5 molecular beacon fluorescence, triplicate, confirmation (AID 1943)). Details: at 10.9 µM, hits give high values.
In short: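 Assay system: HCV NS3 helicase fragment enzyme; also added: Quenchable beacon DNA duplex and ATP; schedule: compound added before ATP, reads at 0 and 60 min, 25 °C; measured by: Cy5 fluorescence quenching by beacon hairpin; control set: DMSO and thioflavine S wells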

| Structure (SMILES) | inhibition |
| --- | --- |
| COc1ccc(N2C(=O)/C(=C/c3ccco3)C(=O)NC2=S)cc1 | 82% (active) |
| CC(C)n1c(=O)c(C=Nc2ccc(Br)cc2)c(O)n(Cc2ccco2)c1=O | 1.92% |
| O=C1CC(=O)N(Cc2ccccc2)C(=O)N1CCCCCCN1C(=O)CC(=O)N(Cc2ccccc2)C1=O | 55.3% (active) |
